# The list is not random: actives were taken first. Their share in the collection is about 3.7%.
# proCasp3 act – procaspase-3 (human) activation; P42574; recombinant procaspase-3 D3A, Ac-DEVD-pNA absorbance 405 nm; activation, % at 8.5 µM; 330,000 tested, 0.11% active; AID 463141;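 active = activation above the mean of all tested compounds plus 3 SD, cut at about 21% in these data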;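 note: 0% = DMSO alone and 100% = DMSO wells spiked with extra 5 µM PC-3 D3A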
# Target sequence (P42574 whole entry D9A/D28A/D175A): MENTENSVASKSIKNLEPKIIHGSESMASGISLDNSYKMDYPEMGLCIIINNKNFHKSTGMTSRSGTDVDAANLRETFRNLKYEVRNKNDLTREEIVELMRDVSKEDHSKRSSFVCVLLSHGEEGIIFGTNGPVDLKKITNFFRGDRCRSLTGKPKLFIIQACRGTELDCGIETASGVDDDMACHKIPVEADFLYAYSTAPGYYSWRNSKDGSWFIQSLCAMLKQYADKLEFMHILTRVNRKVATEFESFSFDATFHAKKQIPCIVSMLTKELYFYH
#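 Compound: 8.5 µM single point, 0.8% DMSO / Material: Autoprocessing-dead procaspase-3 D3A mutant enzyme / Timing: 1 h preincubation plus 2 h reaction at 25 °C / Medium: Zinc-free HEPES/NaCl buffer with 0.01% Triton X-100 at pH 7.4 / Technique: 405 nm absorbance of p-nitroaniline, reads at 0 and 120 min / Repeats: one well per compound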
# procasp7 counter – counter-screen for procaspase-3 activators: activators of human procaspase-7. 330,000 tested, 0.093% active. AID 463210. P55210. activation, % at 8.5 µM. recombinant procaspase-7, Ac-DEVD-pNA absorbance 405 nm; D23A/D198A/D206A triple mutant, cannot self-cleave; scale: DMSO 0, 5 µM enzyme 100;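 active = percent activation above the screen-wide mean plus 3 SD, cut at about 25% in these data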
# Target sequence (P55210 whole entry D23A/D198A/D206A): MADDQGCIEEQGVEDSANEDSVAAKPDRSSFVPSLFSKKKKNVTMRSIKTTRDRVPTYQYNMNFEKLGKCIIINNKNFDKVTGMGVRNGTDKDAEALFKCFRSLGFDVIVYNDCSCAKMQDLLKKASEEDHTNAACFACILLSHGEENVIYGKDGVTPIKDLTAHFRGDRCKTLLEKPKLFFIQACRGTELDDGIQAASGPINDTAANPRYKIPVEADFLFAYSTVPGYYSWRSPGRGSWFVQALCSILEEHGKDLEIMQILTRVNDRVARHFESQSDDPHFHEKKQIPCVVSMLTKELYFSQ
#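 Assay system: Uncleavable procaspase-7 mutant enzyme / Input: 2 µM procaspase-7 mutant as dispensed / Dosing: single nominal 8.5 µM compound dose, 0.8% DMSO final / Timing: 1 h enzyme–compound preincubation and 2 h substrate reaction, both 25 °C / Detection: p-Nitroaniline absorbance at 405 nm, read at 0 and 120 min / Replication: singlicate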
# GRIN3A LBD mod – NR3A (human) ligand-binding domain modulation. 340,000 tested, 2.5% active. Tm shift relative to glycine control, % at 25 µM. NR3A LBD differential scanning fluorimetry, Tm shift; 0% = protein alone, 100% = glycine-bound protein. AID 1259313;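 active = melting temperature shift of at least 10% of the positive control shift, at one fixed dose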
# MPTP block – blocks calcium-induced mitochondrial swelling; inhibition, % at 10 µM; 360,000 tested, 1.4% active; isolated mouse mitochondria, Ca2+ swelling absorbance, 30 min;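 active = inhibition of 50% or more, scaled per plate between neutral and stimulator controls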;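 note: 0% = DMSO wells given calcium and 100% = 1 mM EGTA wells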
# aDG glyco act – alpha-DG glycosylation activation. AID 624168. Pro5-aDG cells, alpha-DG glycosylation AlphaScreen (IIH6); 0% Pro5, 100% B10-LARGE cell signal. 360,000 tested, 0.22% active. activation, % at 10 µM;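 active = activation of at least 8% versus controls, or a plate z-score of at least 8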;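 note: Pro5 are CHO cells carrying HIG-tagged alpha-DG that lacks glycosylation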
# MPTP counter – membrane potential counter-screen of mitochondrial pore inhibitors; 5,000 tested, 78% active; AID 624504; shares compounds with MPTP block; isolated mitochondria, Rhodamine 123 fluorescence; inhibition, % at 10 µM; in the data active = inhibition above about 22%;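 note: 0% = DMSO vehicle and 100% = positive control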
# MPTP abs DR – dose response confirmation of mitochondrial permeability transition pore inhibitors | shares compounds with MPTP block | isolated mitochondria swelling, absorbance | IC50, µM | 780 tested, 58% active | AID 651561; in the data active = IC50 below about 20 µM
# MPTP counter DR – MPTP inhibitor counter-screen activity, dose response; 780 tested, 49% active; shares compounds with MPTP block; IC50, µM; isolated mitochondria counterscreen, fluorescence read-out; in the data active = IC50 below about 80 µM
# The depositor's hits bear a star; i = inactive; / = no result shown.
SMILES,proCasp3 act,procasp7 counter,GRIN3A LBD mod,MPTP block,aDG glyco act,MPTP counter,others
COc1ccc(-c2csc(NS(=O)(=O)c3ccc([N+](=O)[O-])cc3)n2)cc1,1,-2,8,84*,0,78*,
COc1ccc(C(=O)NCC(=O)OCc2ccc([N+](=O)[O-])cc2)cc1,-2,-1,-1,4,0,/,
CN(C)Cc1c(C(=O)N/N=C/C=C/c2ccccc2)nnn1-c1nonc1N,-5,4,0,-2,0,/,
CC(=O)NC(c1ccccc1)c1nc(-c2ccccc2)cs1 (stereo unspecified),/,/,/,0,0,/,
CCCN(C)C1CN(Cc2cn(Cc3cccc(Cl)c3)nn2)S(=O)(=O)C1 (stereo unspecified),/,/,/,1,0,/,
CCOc1ccc(NC(=S)NCc2ccco2)cc1,4,12,0,-2,0,/,
ONC(=Nc1cccc(C(F)(F)F)c1)c1cccnc1,0,10,-1,2,0,/,
Cc1ccc(-n2[nH]c(C)c(/C=N/Nc3ccc([N+](=O)[O-])cc3[N+](=O)[O-])c2=O)cc1C,-3,-9,20*,115*,0,61*,
Cc1[nH]n(-c2ccccc2)c(=O)c1N=Nc1c(O)cc(S(=O)(=O)N(C)C)c2ccccc12,-3,-6,3,81*,0,42*,
CCc1ccc(N2C=C(C(=O)OC)C(c3cccc4ccccc34)C(C#N)=C2N)cc1 (stereo unspecified),/,/,/,1,0,/,
C/C(=N\NC(=O)C(=O)Nc1ccc(C)cc1)c1ccncc1,-6,-14,10,1,0,/,
N#C/C(=C\c1ccc(O)c(O)c1)S(=O)(=O)c1ccccc1,-3,-8,3,90*,0,70*,
O=C1C(=C2SCCCS2)CC/C1=C\c1ccc(F)cc1,-10,3,-2,-1,0,/,
CC(C)N=c1scc(-c2cccs2)n1/N=C/c1ccc(O)c(O)c1O,-15,-22,6,95*,-1,50*,
O=C(CN1CCN(c2ncc(C(F)(F)F)cc2Cl)CC1)NCCNc1ncc(C(F)(F)F)cc1Cl,-5,4,4,4,0,/,
Cc1oc(-c2cc(Cl)cc(Cl)c2)cc1C(=O)NCCc1ccccc1,9,-4,-1,93*,0,78*,
CN(C)Cc1c(C(=O)N/N=C/c2ccc(OCc3ccc(F)cc3)cc2)nnn1-c1nonc1N,-4,-13,7,4,0,/,
Cc1ccc(NC(=O)Nc2cnccn2)cc1Cl,1,4,-2,63*,0,64*,
COc1ccccc1C=NNC(=O)NN=Cc1ccccc1OC,/,/,-1,-2,0,/,
NC(=O)c1ccsc1NC(=O)COC(=O)c1ccccc1F,9,11,1,-1,0,/,
NC(=O)c1csc(CCNC(=O)c2ccccc2)n1,/,/,/,-1,0,/,
COCCN1CCCC(CNCc2cn(C)nc2-c2ccc(Oc3ccccc3)cc2)C1 (stereo unspecified),0,8,0,91*,3,-10,MPTP abs DR=4.8*;MPTP counter DR=>80
O=C(CNC(=O)c1ccc(Cl)cc1)NNc1c(F)c(F)cc(F)c1F,6,3,1,-1,0,/,
CC1=NN(C(N)=S)C(=O)C1N=Nc1ccc(O)cc1 (stereo unspecified),/,/,-2,0,0,/,
COC(=O)/C=C1/SC(=NC(=O)c2ccc(F)cc2)NC1=O,-9,-10,1,3,0,/,
SMILES,proCasp3 act,procasp7 counter,GRIN3A LBD mod,MPTP block,aDG glyco act,MPTP counter,others
CCOC(=O)c1c(C)n(C)c2ccc(O)c(CN3CCN(C)CC3)c12,2,4,-3,0,0,/,
COc1ccc2sc(N(CCCN(C)C)C(=O)c3ccc(C(=O)c4ccccc4)cc3)nc2c1,-3,4,2,80*,1,-9,MPTP abs DR=14*;MPTP counter DR=64*
NN/C(=C\[N+](=O)[O-])Nc1ccc(Cl)cc1,-5,-6,0,55*,0,87*,
O=S(=O)(NCC1CCCO1)c1ccc(-c2ccc(S(=O)(=O)NCC3CCCO3)cc2)cc1 (stereo unspecified),5,5,1,86*,7.4*,101*,
COc1ccc(CN2CCN(CCCCOc3ccc(Cl)cc3)CC2)c(OC)c1OC,14,12,-1,66*,5,29*,
CCOc1ccc(NC(=O)CN(C)C(=O)Cc2c[nH]c3ccccc23)cc1OCC,-5,1,-1,-1,0,/,
COc1ccc(Cl)cc1NC(=O)CSc1nnc(Cc2ccc(C)cc2)c(=O)[nH]1,-1,7,-6,63*,0,67*,
CC(=O)c1cccc(NC(=O)Nc2csc3c2CCCC3)c1,-4,3,1,80*,0,94*,
COc1ccc(CCNCC(O)COc2cccc(Br)c2)cc1 (stereo unspecified),-9,12,-1,60*,1,-6,MPTP abs DR=5.1*;MPTP counter DR=47*
Cc1ccc(Cn2c(N)nc3ccccc32)cc1,4,-2,-2,55*,0,21*,
CC(=O)COc1ccc2c3c(c(=O)oc2c1C)CCCCC3,5,10,-3,-1,0,/,
CC(=O)c1sc(NC(=O)C2(F)C(F)(F)C(F)(F)C(F)(F)C(F)(F)C2(F)F)nc1C,-3,9,2,95*,0,91*,
Cc1cccc(C2(c3cccc(C)c3)CC2C(=O)Nc2ccc([N+](=O)[O-])cc2O)c1 (stereo unspecified),0,-3,15*,96*,0,68*,
COc1ccc2sc(N(CCCN(C)C)C(=O)c3ccc(S(=O)(=O)N4CCCc5ccccc54)cc3)nc2c1,-8,-9,-10,86*,2,-19,
Cc1onc(NC(=O)CSCC(=O)O)c1Br,-3,6,-1,2,0,/,
COC(=O)c1cc(NC(=O)c2cc(-c3ccc(Cl)cc3)oc2C(F)(F)F)ccc1N1CCOCC1,7,-4,5,76*,0,80*,
Cc1nc2c(OCc3ccc(C(F)(F)F)cc3)cccn2c1N(C)CC1CC1,/,/,/,81*,3,107*,
Clc1ccc(SCc2nc3ccccc3[nH]2)cc1,1,0,-3,16,1,/,
Cc1cn([C@H]2C[C@H](O)[C@@H](/C=C/C(=O)NCCN3CCOCC3)O2)c(=O)[nH]c1=O,/,/,/,0,0,/,
O=C(C=Cc1ccc2c(c1)OCO2)OCC=Cc1ccc2c(c1)OCO2,/,/,0,-1,0,/,

# Compound activity: PubChem, several laboratories
